Kir21 inh – blocks the mouse Kir2.1 inward-rectifier potassium channel | B-score at 10 µM | 310,000 tested, 0.85% active | P35561 | HEK293-Kir2.1, FluxOR thallium flux fluorescence; stronger effect = lower value | AID 1672;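 active means fluorescence ratio B-score at or below minus 3 SD of library scores, with starting-brightness B-score within 2 SD, cut at about -4.2 in these data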;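 further: channel flux triggered by added potassium and thallium sulfate stimulus; B-score of peak minus minimum fluorescence over baseline after thallium stimulus; more negative B-score means stronger Kir2.1 block with less thallium influx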
TRPC6 inh – mouse TRPC6 channel inhibition. HEK293-TRPC6, membrane potential dye, ACh-evoked depolarization; stronger effect = lower value. B-score at 10 µM. 310,000 tested, 1.1% active;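 active means B-score under library mean minus 3 SD, initial fluorescence not abnormally high, positive integrated signal ratio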;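 further: B-score derived from integrated fluorescence ratio over the kinetic read; more negative B-score means stronger inhibition of depolarization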
Target sequence (Q61143 whole entry, looked up): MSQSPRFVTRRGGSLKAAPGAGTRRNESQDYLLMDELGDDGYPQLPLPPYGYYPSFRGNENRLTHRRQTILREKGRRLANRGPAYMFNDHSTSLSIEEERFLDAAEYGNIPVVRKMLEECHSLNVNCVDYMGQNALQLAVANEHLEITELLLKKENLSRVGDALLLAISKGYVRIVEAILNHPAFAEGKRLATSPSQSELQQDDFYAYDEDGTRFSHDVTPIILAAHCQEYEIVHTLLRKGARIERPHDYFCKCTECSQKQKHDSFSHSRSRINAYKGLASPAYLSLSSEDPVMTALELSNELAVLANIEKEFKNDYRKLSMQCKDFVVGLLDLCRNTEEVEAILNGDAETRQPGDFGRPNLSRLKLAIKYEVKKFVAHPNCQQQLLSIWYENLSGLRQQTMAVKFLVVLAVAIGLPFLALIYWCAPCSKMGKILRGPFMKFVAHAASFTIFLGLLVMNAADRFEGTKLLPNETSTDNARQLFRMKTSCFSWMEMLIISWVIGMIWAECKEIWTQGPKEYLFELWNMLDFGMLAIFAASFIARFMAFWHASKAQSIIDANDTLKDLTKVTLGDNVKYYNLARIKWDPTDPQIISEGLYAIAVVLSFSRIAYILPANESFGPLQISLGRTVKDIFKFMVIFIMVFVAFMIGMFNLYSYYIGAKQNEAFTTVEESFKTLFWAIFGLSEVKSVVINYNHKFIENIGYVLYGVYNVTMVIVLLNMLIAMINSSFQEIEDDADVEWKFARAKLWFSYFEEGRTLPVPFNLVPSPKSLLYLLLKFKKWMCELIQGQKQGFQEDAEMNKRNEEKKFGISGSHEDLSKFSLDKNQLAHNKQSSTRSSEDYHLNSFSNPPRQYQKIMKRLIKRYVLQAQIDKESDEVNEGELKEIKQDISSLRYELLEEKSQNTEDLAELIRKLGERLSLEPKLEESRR
TRPC4 potent – allosterically enhances the mouse TRPC4 cation channel. B-score at 10 µM. 310,000 tested, 0.42% active. HEK293 TRPC4beta/mu-opioid, DAMGO EC20, Fluo-4 Ca2+ flux; stronger effect = higher value;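 active means B-score of calcium response area above 5 SD of library B-scores, with initial fluorescence ratio within 5 SD of library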;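 further: B-score of integrated fluorescence ratio over time as area under calcium response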
TRPC4 act – activators of mouse TRPC4 channel; Q9QUQ5; HEK293 TRPC4beta/mu-opioid, Fluo4 calcium fluorescence; stronger effect = higher value; B-score at 10 µM; 310,000 tested, 0.49% active; AID 2237;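 active means B-score above 5 SD of library B-scores, and initial fluorescence ratio not above library mean plus 5 SD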;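 further: positive B-score marks a calcium rise read as TRPC4 activation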
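System – HEK293 cells stably co-expressing mouse TRPC4beta and mu-opioid receptor · Signal – Fluo4 calcium-sensitive dye fluorescence, kinetic, 1 Hz baseline · Benchmarks – buffer (low) and maximal DAMGO (high) · Read-out – B score of integrated fluorescence ratio per well · Incubation – dye loading 45 min room temperature, 110 s kinetic read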
TRPC6 act – activates the mouse TRPC6 cation channel. Q61143. 310,000 tested, 0.13% active. B-score at 10 µM. HEK293-TRPC6 membrane potential dye fluorescence; stronger effect = higher value;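 active means B-score of the integrated fluorescence ratio above library mean plus 3 SD, and starting fluorescence ratio within library mean plus 5 SD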;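 further: higher score means more depolarization so channel activation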
TRPC4 inh – TRPC4 (mouse) channel inhibition; Q9QUQ5; HEK293 TRPC4beta/mu-opioid, DAMGO-evoked Fluo4 calcium flux; stronger effect = lower value; B-score at 10 µM; 300,000 tested, 0.39% active;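 active means B-score over 3 SD under the library average, no early fluorescence shift, positive overall ratio signal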
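Signal: kinetic Fluo4 fluorescence imaging of calcium influx. Material: stable TRPC4beta/mu-opioid receptor HEK293 cells. Probe or stimulus: DAMGO in two steps, submaximal then maximal.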
TRPC4 sel inh 2 – second check of whether TRPC6 inhibitors also affect mouse TRPC4 | shares compounds with TRPC6 inh | HEK293 TRPC4/MOR, membrane potential dye fluorescence; channel activated by saturating DAMGO dose | inhibition, % at 10 µM | 920 tested, 42% active;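 active means compounds whose fluorescence signal differed from control wells by over 3 SD, either direction, in both duplicate plates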
TRPC4 spec – mouse TRPC4 off-target activity of TRPC6 inhibitors; shares compounds with TRPC6 inh; HEK293 TRPC4/mu-opioid, membrane potential fluorescence; activity change, negative = inhibition, % at 10 µM; 920 tested, 61% active;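 active means rise or fall in signal beyond 3 SD of buffer-only wells in both replicate plates, either sign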;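 further: integrated kinetic ratio of fluorescence range over baseline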
HEK293 MPD ctr 2-1 – second counter-screen for TRPC6 inhibitors: parental HEK293 cells. shares compounds with TRPC6 inh. parental HEK293 membrane potential dye fluorescence; maximal acetylcholine challenge after compound addition. signal change vs control, % at 10 µM. 920 tested, 31% active;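 active means membrane potential signal moving either way by over 3 SD of the maximum-effect control, in both duplicate plates, meaning non-specific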
HEK293 MPD ctr-1 – checks TRPC6 inhibitor effects in parental HEK293 cells. parental HEK293 membrane potential dye fluorescence. shares compounds with TRPC6 inh. 920 tested, 60% active. membrane potential signal change, % at 10 µM. AID 2780;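 active means membrane potential signal shifting up or down by more than 3 SD of buffer-only wells, on both duplicate plates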
HEK293 MPD ctr-2 – checks TRPC6 modulator effects in parental HEK293 cells; shares compounds with TRPC6 inh; membrane potential dye fluorescence; membrane potential signal change, % at 10 µM; 2,400 tested, 51% active;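 active means membrane potential signal moves up or down beyond 5 SD from buffer-only wells, on both duplicate plates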
HEK293 MPD ctr 2-2 – parental HEK293 nonspecific activity of TRPC6 modulators, second screen; shares compounds with TRPC6 inh; membrane potential dye fluorescence; after compound, maximal acetylcholine stimulation; inhibition, % at 10 µM; 2,400 tested, 14% active; AID 488926;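 active means membrane potential signal drops by more than 5 SD from the mean control signal, in both duplicate plates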;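 further: plate controls were acetylcholine ECmax control wells for no effect and buffer only wells for full effect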
TRPC4 ctr mod – tests whether TRPC6 modulators also affect mouse TRPC4; shares compounds with TRPC6 inh; percent change from control (negative = decrease, positive = increase), % at 10 µM; 2,400 tested, 69% active; HEK293 TRPC4/mu-opioid, membrane potential fluorescence;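 active means membrane potential signal moved up or down beyond 5 SD of buffer control wells, in both duplicate plates, actives on both sides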;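 further: plate controls were assay buffer wells for no effect and DAMGO maximal-effect wells for full effect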
TRPC4 ctr inh 2 – second selectivity test of TRPC6 modulators against mouse TRPC4. AID 488928. inhibition, % at 10 µM. HEK293 TRPC4/mu-opioid, membrane potential dye fluorescence; stimulated with maximal-effect DAMGO. 2,400 tested, 55% active. shares compounds with TRPC6 inh;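 active means drop in membrane potential signal beyond 5 SD of the control wells in both duplicate plates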;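 further: TRPC4 counter screen for TRPC6 hits run under conditions tuned for TRPC6 not TRPC4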
TRPC6 block conf – confirmation of mouse TRPC6 inhibitors. shares compounds with TRPC6 inh. HEK293-TRPC6, membrane potential dye, ACh-evoked depolarization. inhibition, % at 10 µM. 3,300 tested, 43% active. AID 488960;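 active means fluorescence ratio falls more than 5 SD below the full-stimulation control mean, in both duplicate runs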;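 further: integrated fluorescence ratio of peak minus minimum over baseline after agonist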
TRPC6 act confirm – confirmation of mouse TRPC6 activators; shares compounds with TRPC6 inh; HEK293-TRPC6 membrane potential dye fluorescence, FDSS; activation, % at 10 µM; 2,800 tested, 11% active;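 active means ratio signal rise beyond 5 SD above unstimulated control wells' mean, seen in both duplicate runs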;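 further: plate controls were buffer EC0 wells for no effect and acetylcholine ECmax response for full effect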
An asterisk follows results filed as active. Hits are enriched below; roughly 3% of the tested compounds scored in any of these assays.

COc1cccc(NC(=S)N(CCCN2CCCC2)Cc2cccn2Cc2ccc(Cl)cc2)c1 was read as Kir21 inh -8.5*, TRPC6 inh -5.3*, TRPC4 potent inactive, TRPC4 act inactive, TRPC6 act inactive, TRPC4 inh inactive, HEK293 MPD ctr-2 inactive, HEK293 MPD ctr 2-2 inactive, TRPC4 ctr mod inactive, TRPC4 ctr inh 2 62%*, TRPC6 block conf 48%* and TRPC6 act confirm inactive.
Cc1cccc2cc(C#N)c(N3CCC(O)CC3)nc12 was read as Kir21 inh -0.74, TRPC6 inh inactive, TRPC4 potent inactive, TRPC4 act inactive, TRPC6 act inactive and TRPC4 inh inactive.
`CC[n+]1cccc(-c2nc3ccccc3s2)c1` gave Kir21 inh 0, TRPC6 inh -5.5*, TRPC4 potent inactive, TRPC4 act inactive, TRPC6 act inactive, TRPC4 inh inactive, HEK293 MPD ctr-2 -162%*, HEK293 MPD ctr 2-2 inactive, TRPC4 ctr mod -26%*, TRPC4 ctr inh 2 inactive, TRPC6 block conf inactive and TRPC6 act confirm inactive.
CCCn1c(NCc2c[nH]c3ccccc23)nc2ccccc21 was read as Kir21 inh -7.4*, TRPC6 inh -8.5*, TRPC4 potent inactive, TRPC4 act inactive, TRPC6 act inactive, TRPC4 inh inactive, TRPC4 sel inh 2 25%*, TRPC4 spec -16%*, HEK293 MPD ctr 2-1 inactive, HEK293 MPD ctr-1 -209%*, TRPC6 block conf inactive and TRPC6 act confirm inactive.
`CCCNC(=O)Cn1c(=O)/c(=C\c2ccc(-c3ccc([N+](=O)[O-])cc3)o2)s/c1=C\C(=O)C(C)(C)C` gave Kir21 inh -14, TRPC6 inh inactive, TRPC4 potent inactive, TRPC4 act inactive, TRPC6 act 33*, TRPC4 inh inactive, HEK293 MPD ctr-2 978%*, HEK293 MPD ctr 2-2 inactive, TRPC4 ctr mod 274%*, TRPC4 ctr inh 2 inactive, TRPC6 block conf inactive and TRPC6 act confirm 281%*.
Screening COc1ccc(CCNC(=O)c2cc3c(=O)n4ccccc4nc3n(CCCN3CCOCC3)c2=N)cc1 returned Kir21 inh 1.2, TRPC6 inh -7.4*, TRPC4 potent inactive, TRPC4 act inactive, TRPC6 act inactive, TRPC4 inh inactive, TRPC4 sel inh 2 inactive, TRPC4 spec inactive, HEK293 MPD ctr 2-1 -64%*, HEK293 MPD ctr-1 inactive, TRPC6 block conf inactive and TRPC6 act confirm inactive.
`NC1=NC[C@H](Cc2ccc(O)cc2)N1CCCCC1CCCCC1` gave Kir21 inh -2.2, TRPC6 inh inactive, TRPC4 potent inactive, TRPC4 act inactive, TRPC6 act inactive and TRPC4 inh inactive.
For O=C(Cc1ccc(F)cc1)Nc1ccc(Cl)cn1 the results were Kir21 inh -0.21, TRPC6 inh inactive, TRPC4 potent inactive, TRPC4 act inactive, TRPC6 act inactive and TRPC4 inh inactive.
For COc1ccc(NC(=S)N(CCCN2CCOCC2)Cc2cn(C)c3ccccc23)cc1 the results were Kir21 inh -3.1, TRPC6 inh inactive, TRPC4 potent inactive, TRPC4 act inactive, TRPC6 act inactive and TRPC4 inh inactive.
Screening Oc1ccc(-c2nc3ccccc3s2)c(O)c1 returned Kir21 inh -1.2, TRPC6 inh -5.4*, TRPC4 potent inactive, TRPC4 act inactive, TRPC6 act inactive, TRPC4 inh inactive, HEK293 MPD ctr-2 inactive, HEK293 MPD ctr 2-2 inactive, TRPC4 ctr mod inactive, TRPC4 ctr inh 2 inactive, TRPC6 block conf inactive and TRPC6 act confirm inactive.
For Cc1nc(N2CCN(C)CC2)c2sc(=S)n(C)c2n1 the results were Kir21 inh 1.2, TRPC6 inh -5.2*, TRPC4 potent inactive, TRPC4 act inactive, TRPC6 act inactive, TRPC4 inh inactive, HEK293 MPD ctr-2 -158%*, HEK293 MPD ctr 2-2 inactive, TRPC4 ctr mod -25%*, TRPC4 ctr inh 2 inactive, TRPC6 block conf inactive and TRPC6 act confirm inactive.
`Cc1c(C(=O)N(C)C(C)c2ccccn2)oc2c(F)cccc12` (stereo not drawn) gave Kir21 inh -0.02, TRPC6 inh inactive, TRPC4 potent inactive, TRPC4 act inactive, TRPC6 act inactive and TRPC4 inh inactive.
`CN(CC(=O)Nc1ccc(F)c(F)c1F)C(=O)/C=C/c1ccc(Cl)cc1` gave Kir21 inh -1.3, TRPC6 inh inactive, TRPC4 potent inactive, TRPC4 act inactive, TRPC6 act inactive and TRPC4 inh inactive.
Screening CC(C)c1ccc(C(=O)Nc2cccnc2)cc1 returned Kir21 inh -0.31, TRPC6 inh inactive, TRPC4 potent inactive, TRPC4 act inactive, TRPC6 act inactive and TRPC4 inh inactive.
OCCN=c1cc(-c2ccccc2)oc2ccc(Cl)cc12 was read as Kir21 inh 0.46, TRPC6 inh -8.8*, TRPC4 potent inactive, TRPC4 act inactive, TRPC6 act inactive, TRPC4 inh inactive, TRPC4 sel inh 2 67%*, TRPC4 spec -28%*, HEK293 MPD ctr 2-1 inactive, HEK293 MPD ctr-1 -356%*, TRPC6 block conf 55%* and TRPC6 act confirm inactive.
